From PubChem
SUMO1 PPI mod – alters human SUMO1 binding to SIM partners; P63165; AID 602429; inhibition, % at 20 µM; SUMO1 binding to a labelled peptide, TR-FRET, 1 h; hit rate 0.33% among 360,000; in the data active = inhibition above about 37%
STEP block – blocks human striatal-enriched tyrosine phosphatase. P54829. recombinant STEP, OMFP fluorogenic substrate, fluorescence. inhibition, % at 20 µM. hit rate 0.25% among 360,000;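 active = inhibition at 20 µM, scaled per plate between control wells, above about 37%, limit read from the data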;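 note: 0% = DMSO with enzyme and substrate and 100% = substrate only without enzyme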
Target sequence (P54829 whole entry, looked up): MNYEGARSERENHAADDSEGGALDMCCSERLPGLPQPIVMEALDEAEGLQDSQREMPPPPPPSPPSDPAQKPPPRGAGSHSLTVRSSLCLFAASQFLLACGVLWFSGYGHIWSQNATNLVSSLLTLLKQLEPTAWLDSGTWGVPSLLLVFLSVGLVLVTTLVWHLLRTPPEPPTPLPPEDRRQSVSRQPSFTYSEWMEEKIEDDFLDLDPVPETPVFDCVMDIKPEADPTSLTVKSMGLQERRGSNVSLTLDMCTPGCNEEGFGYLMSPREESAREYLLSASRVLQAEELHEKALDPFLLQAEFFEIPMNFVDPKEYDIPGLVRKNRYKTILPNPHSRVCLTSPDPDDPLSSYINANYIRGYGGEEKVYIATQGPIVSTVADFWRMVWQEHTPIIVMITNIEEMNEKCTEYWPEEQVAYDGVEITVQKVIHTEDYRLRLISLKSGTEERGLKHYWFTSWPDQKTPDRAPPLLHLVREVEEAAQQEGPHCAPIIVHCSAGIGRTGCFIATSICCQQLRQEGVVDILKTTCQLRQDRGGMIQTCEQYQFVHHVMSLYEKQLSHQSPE
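Also added – OMFP at 25 µM · Test system – STEP tyrosine phosphatase · Technique – FITC-channel fluorescence of OMFP product · Schedule – 20 min at room temperature, dark · Evaluation – control-normalized % inhibition with plate pattern correction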
LMPTP block – LMPTP (human) inhibition; AID 651560; P24666; inhibition, % at 20 µM; recombinant LMPTP-A, OMFP fluorogenic substrate, fluorescence intensity; hit rate 0.22% among 360,000;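 active = compounds that cut the enzyme signal by at least half of the control window in the single-dose screen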;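 note: plate controls were DMSO wells with enzyme plus substrate for no effect and substrate without enzyme for full effect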
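Buffer or medium: Bis-Tris pH 6.0, DTT, detergent; Assay system: LMPTP-A enzyme; Quantity: 0.625 nM enzyme; Detection: endpoint fluorescence intensity; Times: 50 min dark incubation at room temperature; Controls: substrate-only low control, DMSO enzyme-plus-substrate high control; Doses: single 20 µM dose; Read-out: percent inhibition versus substrate-only and uninhibited controls; Reagent: 400 µM OMFP.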
Scp-1 inhibitor – Scp-1 (human) phosphatase inhibition. Q9GZU7. Recombinant Scp1, phosphopeptide, malachite green phosphate absorbance. inhibition, % at 20 µM. hit rate 0.88% among 340,000. AID 493091;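 active = inhibition above about 50% at 20 µM, limit read from the data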;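 note: plate controls were DMSO wells with enzyme for no effect and wells lacking enzyme for full effect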
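Incubation: 45 min enzyme reaction at room temperature / System: truncated SCP-1 phosphatase (76-261aa) / Reagent: Phospho 17-mer peptide substrate / Buffer or medium: Acidic Tris acetate buffer with magnesium and detergent / Signal: absorbance at 630 nm / Doses: one concentration, 20 µM, with 1.0% DMSO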
CFTR F508del cor – correctors of CFTR F508del function in bronchial epithelial cells | CFBE cells, YFP halide quenching; stimulated with forskolin plus potentiator P3; % fluorescence drop versus neutral controls | hit rate 0.36% among 350,000 | AID 720511 | activity (quench increase), % at 7.58 µM;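 active = mean added fluorescence quench of at least 8% versus neutral control, with both replicates also reaching 8%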;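 note: cells transiently co-express mutant CFTR-F508del with the halide-sensitive YFP; corrector assay measuring rescue of mutant channel to the surface after 24 h compound exposure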
DNMT1 block – inhibitors of human DNMT1; AID 588458; DNMT1 molecular beacon, Hinp1I cleavage, fluorescence; hit rate 0.83% among 360,000; inhibition (reported as % activation of signal), % at 10 µM; in the data active = inhibition above about 50%
Scp-1 conf – Scp-1 (human) inhibition, single-dose confirmed; shares compounds with Scp-1 inhibitor; recombinant SCP-1 catalytic domain, phosphate release, malachite green absorbance; inhibition, % at 20 µM; hit rate 61% among 2,500;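 note: plate controls were DMSO with enzyme for no effect and buffer wells lacking enzyme for full effect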
MG interference – interferes with malachite green readout, flagging false Scp-1 hits | apparent inhibition (interference), % at 20 µM | Colorimetric interference counterscreen, malachite green absorbance 630 nm | AID 540313 | 2,500 tested, under 10 active | shares compounds with Scp-1 inhibitor;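 note: compounds added after enzyme reaction finished so only phosphate colour detection is probed; plate controls were DMSO wells with completed Scp-1 reaction for no effect and substrate wells lacking enzyme for full effect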
Scp-1 Tm shift – binds human Scp-1, shifting its melting temperature. shares compounds with Scp-1 inhibitor. Recombinant SCP1, Sypro Orange thermal shift Tm. thermal shift relative to vanadate control, % at 40 µM. hit rate 25% among 1,500. AID 540329;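 active = substances whose mean melting-temperature shift, as a percentage of the reference inhibitor's shift, reaches about 5.3%, limit read from the data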;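 note: 0% = Tm of DMSO wells and 100% = Tm with sodium orthovanadate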
The depositor's hits bear a star; . = not tested or not shown. Most compounds without a hit are left out; they make up all but 1.6% or so of the library.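 Rule for the calls, unless noted: active = inhibition of at least 30% at 20 µM; inactive = the rest.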

SMILES | SUMO1 PPI mod | STEP block | LMPTP block | Scp-1 inhibitor | CFTR F508del cor | DNMT1 block | Scp-1 conf | MG interference | Scp-1 Tm shift
COCC(=O)N1C[C@@H](C)[C@@H](OC)CN(C)C(=O)c2cc(NC(=O)c3cc(C)on3)ccc2OC[C@H]1C | . | . | . | . | -3 | . | . | . | .
N#CCCN(C(=O)CSc1nnc(-c2ccncc2)n1C1CC1)c1ccccc1 | 5 | -2 | -2 | -7 | 2 | 4 | . | . | .
Nc1cccc2c1C(=O)c1ccc(Cl)cc1C2=O | -17 | 4 | 31 | 50* | . | 31 | 26 | -6 | .
O=C(CCCCCCCC(=O)NNC(=O)Nc1ccccc1)NNC(=O)Nc1ccccc1 | 0 | 6 | 16 | 73* | -4 | 0 | 65* | -16 | -15
CC(=O)c1ccc(NC(=O)CN2C(=O)COc3ccc(S(=O)(=O)N4CCCC4)cc32)cc1 | 3 | -2 | -1 | 69* | -1 | 3 | 47* | -8 | 12*
COc1ccccc1N(CC(=O)Nc1ccc2c(c1)OCO2)S(=O)(=O)c1ccccc1 | 2 | -2 | -1 | 99* | . | 1 | 19 | -9 | .
CSc1nnc(-c2cc[n+](C)cc2)n1CCO | -2 | -4 | -5 | 66* | . | 7 | 10 | -8 | .
COc1cccc2cc(-c3cc(=O)oc4ccc(OCC(C)=O)cc34)oc12 | -26 | 0 | 2 | -7 | 3 | -7 | . | . | .
Cc1oc(/N=C/c2cccc3ccccc23)c(C#N)c1C | -5 | 2 | 1 | 65* | 1 | 41 | -11 | -8 | .
O=C(Nc1ccc(Cl)c(Cl)c1)N[C@H]1CC[C@@H](CCn2cc(C3CCCC3)nn2)O[C@H]1CO | . | . | . | . | 1 | . | . | . | .
C[n+]1cccc(C(=O)N/N=C/c2ccc3c(c2)OCO3)c1 | -19 | 1 | 0 | 50* | -1 | 0 | 15 | -7 | .
CCNC(=O)C[C@@H]1CC[C@H]2[C@@H](COc3ccc(NC(=O)c4ccc5c(c4)OCO5)cc3C(=O)N2C)O1 | . | . | . | . | 2 | . | . | . | .
CC1=NNC(=O)C1CCC(=O)N/N=C/c1c(Cl)cccc1Cl (stereo unspecified) | -1 | 1 | 0 | 5 | -1 | -2 | -8 | -6 | .
COc1cc(C(=O)N/N=C/c2sc(=O)n(-c3ccccc3)c2Cl)cc(OC)c1OC | 1 | 5 | 0 | 50* | . | 1 | -21 | -17 | .
C=CCn1c(Cc2cccs2)nnc1SCC(=O)NCc1ccco1 | 4 | -1 | 6 | 53* | . | 9 | 47* | -23 | 2
C[C@]12CCC3C(CC=C4C[C@@H](O)CC[C@@]43C)C1CCC2[C@]1(C)CCC(=O)O1 (stereo partly specified) | 3 | -3 | -1 | 58* | 2 | -1 | -2 | -12 | .
N#C[C@@H]1[C@@H](c2ccc(C3=CCCC3)cc2)[C@@H](CO)N1c1nc(-c2ccccc2)cs1 | . | . | . | . | -2 | . | . | . | .
Cc1cc(C(=O)Nc2cccc3c2O[C@@H](CN(C)C(=O)NC2CCCCC2)[C@@H](C)CN([C@H](C)CO)C3=O)n(C)n1 | . | . | . | . | 0 | . | . | . | .
CC(c1ccccc1)C1OCC(C[N+]2(C)CCCCC2)O1 (stereo unspecified) | 2 | -4 | 1 | 93* | 7 | -2 | 83* | -13 | -5
O=C(NCCNC(=O)c1ccc(F)cc1)c1ccc(F)cc1 | 7 | 0 | -1 | -6 | 1 | 3 | . | . | .
CCOC(=O)C1(C)Oc2ccccc2C(c2ccc(OC)cc2)=C1C(=O)OC (stereo unspecified) | 2 | 6 | 0 | 4 | 1 | 12 | . | . | .
C=CCn1c(COc2ccccc2F)nnc1SCC(=O)NC(=O)NCc1ccco1 | 1 | -1 | 6 | 91* | . | 41 | 65* | 2 | -7
